Assay results: ChEMBL document CHEMBL2034843, “3α-Hydroxymasticadienonic acid as an antiproliferative agent that impairs mitochondrial functions” (J Nat Prod, 2012)
The source made the active and inactive calls. No cut-off for these calls is given here.

What was measured:
[1] = organism: Rattus norvegicus; test: Induction of mitochondrial bioenergetics dysfunction in rat liver mitochondria assessed as decrease in respiratory control index at 10 uM by using clark electrode; format: functional
Procedure, shortened: (§1)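 Isolated rat liver mitochondria (1 mg protein/mL), 20 °C, sucrose/HEPES pH 7.4 medium with 5 mM succinate plus 1.25 μM rotenone and 1 mM phosphate. O2 uptake followed with a Clark electrode; 300 μM ADP added to start state 3. RCI = V3/V4 (state 3 over state 4 rate). Five experiments.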

[2] = organism: Rattus norvegicus; test: Induction of mitochondrial dysfunction in rat liver mitochondria assessed as increase in colloid-osmotic swelling at 10 uM by spectrophotometric analysis in presence of 50 uM Ca2+ and cyclosporin A; format: functional
Procedure, shortened: (§2)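 Swelling read as the 540 nm absorbance decrease in succinate-energized rat liver mitochondria (1 mg protein/mL, 20 °C, pH 7.4 sucrose/HEPES medium) with 50 μM Ca2+. Added agents where indicated: 1 μM CsA, 5 μM bongkrekic acid, 1 mM ADP, 2 μM ruthenium red, 10 μM NEM, 1 mM DTE. At least five repeats.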

[3] = organism: Rattus norvegicus; test: Induction of mitochondrial dysfunction in rat liver mitochondria assessed as increase in colloid-osmotic swelling at 10 uM by spectrophotometric analysis in presence of 50 uM Ca2+ and ADP; format: functional; procedure, shortened: as §2
[4] = organism: Rattus norvegicus; test: Induction of mitochondrial dysfunction in Ca2+-stimulated rat liver mitochondria assessed as decrease in mitochondrial redox level at 10 uM after 15 mins by absorption spectrophotometric analysis in presence of Ca2+ transport inhibitor ruthedium red; format: functional
Procedure, shortened: (§3)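 Mitochondrial protein thiol oxidation assayed per Santos et al. after 15 min incubation of rat liver mitochondria (1 mg protein/mL, 20 °C, succinate/rotenone standard medium). Results as % reduced thiols, mean ± SD, four independent experiments.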

[5] = organism: Rattus norvegicus; test: Induction of mitochondrial dysfunction in rat liver mitochondria assessed as increase in colloid-osmotic swelling at 10 to 100 uM by spectrophotometric analysis; format: functional
Procedure, shortened: (§4)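 Absorbance change at 540 nm of rat liver mitochondrial suspensions (1 mg protein/mL, 20 °C, succinate/rotenone energized, 250 mM sucrose, 10 mM HEPES pH 7.4, 1 mM phosphate); a fall in absorbance taken as swelling. Ca2+ at 50, 70 or 90 μM as specified, or omitted. Runs repeated at least four times.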

[6] = organism: Rattus norvegicus; test: Induction of mitochondrial dysfunction in rat liver mitochondria assessed as increase in colloid-osmotic swelling at 100 uM by spectrophotometric analysis in presence of 50 uM Ca2+; format: functional; procedure, shortened: as §4
[7] = organism: Rattus norvegicus; test: Induction of mitochondrial dysfunction in rat liver mitochondria assessed as Ca2+ accumulation at 10 uM after 1 to 2 mins by spectrophotometric analysis; format: functional
Procedure, shortened: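 Ca2+ movements in rat liver mitochondria (1 mg protein/mL, 20 °C, succinate/rotenone medium) exposed to 70 μM Ca2+; Ca2+ in mitochondrial pellets measured by atomic absorption spectroscopy, uptake expressed per mg protein.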

[8] = organism: Rattus norvegicus; test: Induction of mitochondrial dysfunction in rat liver mitochondria assessed as increase in colloid-osmotic swelling at 10 uM by spectrophotometric analysis in presence of 50 uM Ca2+ and AdNT; format: functional; procedure, shortened: as §2
[9] = organism: Rattus norvegicus; test: Induction of mitochondrial dysfunction in rat liver mitochondria assessed as apoptosis inducing factor release at 10 uM after 15 mins by Western blot analysis in presence of Ca2+; format: functional
Procedure, shortened: (§5)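 Mitochondria (1 mg protein/mL) held 15 min at 20 °C in standard succinate/rotenone medium with or without Ca2+, then centrifuged 13000g, 10 min, 4 °C. Supernatants concentrated, resolved by SDS-PAGE (15% for cyt c, 10% for AIF) and immunoblotted with mouse anti-cyt c or rabbit anti-AIF.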

[10] = tested on: HeLa; test: Cytotoxicity against human HeLa cells after 72 hrs by trypan blue assay; format: functional, cell-based
Procedure, shortened: (§6)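 Cells seeded at 4 × 10^4 per well, grown 24 h, then given fresh medium with a range of concentrations and kept a further 72 h at 37 °C in 5% CO2. Viability was read by trypan blue count. IC50 is the concentration giving 50% fewer cells than control cultures, as mean ± SD of at least four experiments. HeLa were grown in F-12 with 10% heat-inactivated FCS; A-431 and HepG2 in DMEM with 10% FBS.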

[11] = tested on: HepG2; test: Cytotoxicity against human HepG2 cells after 72 hrs by trypan blue assay; format: functional, cell-based; conditions: HepG2, 72 h; procedure, shortened: as §6
[12] = organism: Rattus norvegicus; test: Induction of mitochondrial dysfunction in rat liver mitochondria assessed as decrease in mitochondrial redox level at 10 uM after 15 mins by absorption spectrophotometric analysis; format: functional; design: scale not given: the % may be the effect or the level left; procedure, shortened: as §3
[13] = organism: Rattus norvegicus; test: Induction of mitochondrial dysfunction in rat liver mitochondria assessed as increase in mitochondrial swelling at < 20 uM by spectrophotometric analysis in presence of 70 uM Ca2+; format: functional; procedure, shortened: as §4
[14] = organism: Rattus norvegicus; test: Induction of mitochondrial dysfunction in rat liver mitochondria assessed as cytochrome c release at 10 uM after 15 mins by Western blot analysis; format: functional; procedure, shortened: as §5
[15] = organism: Rattus norvegicus; test: Induction of mitochondrial dysfunction in Ca2+-stimulated rat liver mitochondria assessed as decrease in mitochondrial redox level at 10 uM after 15 mins by absorption spectrophotometric analysis in presence of bongkrekic acid; format: functional; procedure, shortened: as §3
[16] = organism: Rattus norvegicus; test: Induction of mitochondrial bioenergetics dysfunction in rat liver mitochondria assessed as decrease in respiratory control index at 25 uM by using clark electrode; format: functional; procedure, shortened: as §1
[17] = organism: Rattus norvegicus; test: Induction of mitochondrial dysfunction in rat liver mitochondria assessed as apoptosis inducing factor release at 100 uM after 15 mins by Western blot analysis; format: functional; procedure, shortened: as §5
[18] = organism: Rattus norvegicus; test: Induction of mitochondrial dysfunction in rat liver mitochondria assessed as decrease in membrane potential at 10 uM by spectrophotometric analysis in presence of 50 uM Ca2+; format: functional; conditions: TDE = time-dependent effect
Procedure, shortened: (§7)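 Membrane potential (ΔΨ) derived from TPP+ distribution across the inner membrane, measured with a TPP+-selective electrode. Ca2+ 50 μM where indicated; cyclosporin A 1 μM where indicated.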

[19] = organism: Rattus norvegicus; test: Induction of mitochondrial dysfunction in Ca2+-stimulated rat liver mitochondria assessed as decrease in SH mitochondrial redox level at 10 uM after 15 mins by absorption spectrophotometric analysis in presence of dithiothreitol; format: functional; procedure, shortened: as §3
[20] = organism: Rattus norvegicus; test: Induction of mitochondrial dysfunction in rat liver mitochondria assessed as decrease in membrane potential at 5 uM by spectrophotometric analysis in presence of 50 uM Ca2+; format: functional; conditions: TDE = time-dependent effect; procedure, shortened: as §7
[21] = organism: Rattus norvegicus; test: Induction of mitochondrial dysfunction in rat liver mitochondria assessed as decrease in mitochondrial redox level at 100 uM after 15 mins by absorption spectrophotometric analysis; format: functional; design: scale not given: the % may be the effect or the level left; procedure, shortened: as §3
[22] = organism: Rattus norvegicus; test: Induction of mitochondrial dysfunction in rat liver mitochondria assessed as decrease in mitochondrial redox level at 10 uM after 15 mins by absorption spectrophotometric analysis in presence of 50 uM Ca2+; format: functional; design: scale not given: the % may be the effect or the level left; procedure, shortened: as §3
[23] = tested on: A-431; test: Cytotoxicity against human A431cells after 72 hrs by trypan blue assay; format: functional, cell-based; conditions: A-431, 72 h; procedure, shortened: as §6
[24] = organism: Rattus norvegicus; test: Induction of mitochondrial dysfunction in Ca2+-stimulated rat liver mitochondria assessed as decrease in mitochondrial redox level at 10 uM after 15 mins by absorption spectrophotometric analysis in presence of ADP; format: functional; procedure, shortened: as §3
[25] = organism: Rattus norvegicus; test: Induction of mitochondrial dysfunction in rat liver mitochondria assessed as increase in mitochondrial swelling at 10 uM by spectrophotometric analysis in presence of 70 uM Ca2+; format: functional; procedure, shortened: as §4
[26] = organism: Rattus norvegicus; test: Hepatoprotective activity in rat liver mitochondria assessed as inhibition of Ca2+-induced mitochondrial swelling at > 20 uM by spectrophotometric analysis; format: functional; procedure, shortened: as §4

C/C(=C/CC[C@H](C)[C@@H]1CC[C@]2(C)C3=CC[C@H]4C(C)(C)[C@H](O)CC[C@]4(C)[C@H]3CC[C@@]12C)C(=O)O
Activity [1]: Active
Activity [2]: inactive
Activity [3]: inactive
Activity [4]: inactive
Activity [5]: inactive
Activity [6]: Active
Activity [7]: inactive
Activity [8]: inactive
Activity [9]: Active
IC50 [10]: 28.9 µM
IC50 [11]: 20.1 µM
Activity [12]: 20%
Activity [13]: Active
Activity [14]: inactive
Activity [15]: Active
Activity [16]: Active
Activity [17]: inactive
Activity [18]: tde
Activity [19]: inactive
Activity [20]: tde
Activity [21]: 25%
Activity [22]: 50%
IC50 [23]: 40 µM
Activity [24]: Active
Activity [25]: Active
Activity [26]: Active
